Results on 1 compound are retold here after ChEMBL document CHEMBL5500386, “Design, synthesis and bioactivity evaluation of 4-hydroxycoumarin derivatives as potential anti-inflammatory agents against acute lung injury and colitis” (Eur J Med Chem, 2024).

Data set [1] deals with J774.A1. As to the kind of experiment: Antiinflammatory activity in LPS-induced mouse J774.a1 cells assessed as inhibition of IL-6 production at 10 uM pretreated for 2 hrs followed by LPS stimulation and measured after 30 mins by ELISA relative to control. To be noted: time 2.5 hrs. The data set is classed as functional. In a few lines:
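J774A.1 cells (DMEM, 10 % FBS, 37 °C) treated with 10 μM compound or 4-HC for 2 h, then LPS. After 30 min, IL-6 in medium measured by ELISA. Result is % inhibition, mean ± SEM of three independent experiments.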
In general terms: An ELISA detects its analyte on a solid surface through an enzyme-linked reagent.

For data set [2], the system named is J774.A1. As to the kind of experiment: Antiinflammatory activity in LPS-induced mouse J774.a1 cells assessed as inhibition of IL-6 production by measuring fold change at 10 uM pretreated for 2 hrs followed by LPS stimulation and measured after 30 mins by ELISA relative to 4-hydroxycoumarin. The data set is classed as functional. The conditions noted are these: time 2.5 hrs.

Data set [3] relates to J774.A1. As to the kind of experiment: Cytotoxicity against mouse J774.A1 cells assessed as reduction in cell viability at 10 uM measured after 24 hrs by MTT assay. The data set is classed as toxicity, cell-based. To be noted: j774.a1, 24 h. In a few lines:
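J774A.1 cells seeded and incubated 24 h, then exposed to 10 μM compound for 24 h. MTT (5.0 mg/mL) added as 10 % for 4 h, formazan dissolved in DMSO with 30 min shaking, absorbance read at 490 nm. Expressed as % of control.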
A general note: Tetrazolium assays rely on reduction of a dye to a coloured formazan, in cell work by metabolically active cells.

For a further data set, the system named is THP-1. As to the kind of experiment: Antiinflammatory activity in LPS-induced human THP-1 cells assessed as reduction in IL-6 mRNA transcription pretreated for 2 hrs followed by LPS stimulation and measured after 6 hrs by RT-qPCR analysis. The data set is classed as functional, cell-based. To be noted: dose 2.5-10 µM. The procedure, abridged:
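J774A.1 or THP-1 cells pretreated with compound for 2 h, then LPS 0.5 μg/mL for 6 h, in triplicate. Total RNA extracted and reverse-transcribed. IL-6 quantified by RT-qPCR over 40 cycles and normalised to β-actin.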

Data set [4] deals with Interleukin-1 receptor-associated kinase 1 (Homo sapiens) (UniProt P51617). As to the kind of experiment: Inhibition of IRAK1 (unknown origin) at 10 uM relative to control.
In data set [5] the test system is Mus musculus. The data set can be described thus: Protection against LPS-induced C57BL/6 mouse model of acute lung injury assessed as reduction in IL-6 level in BALF at 20 mg/kg, po administered 3 times for every 12 hrs followed by LPS stimulation at 5 mg/kg and measured after 6 hrs by ELISA. The data set is classed as functional, organism-based. The conditions noted are these: time 30.0 hrs. The procedure, abridged:
(§1)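 C57BL/6 mice, 6 per group. Gavaged at 20 mg/kg three times at 12 h intervals; controls received saline, and dexamethasone 20 mg/kg served as reference. After the last dose, LPS 5 mg/kg given intratracheally. At 6 h, blood collected for serum IL-6 by ELISA. Left lung lavaged with 3 × 200 μL saline, and BALF assayed for IL-6, total protein and neutrophil count. Mean ± SEM, n = 6.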

Data set [6] relates to Mus musculus. As to the kind of experiment: Protection against LPS-induced C57BL/6 mouse model of acute lung injury assessed as reduction in IL-6 level in serum at 20 mg/kg, po administered 3 times for every 12 hrs followed by LPS stimulation at 5 mg/kg and measured after 6 hrs by ELISA. The data set is classed as functional, organism-based. To be noted: time 30.0 hrs. In a few lines:
as §1

In data set [7] the test system is Mus musculus. The data set can be described thus: Protection against LPS-induced C57BL/6 mouse model of acute lung injury assessed as reduction in inflammatory cell infiltration in lung at 20 mg/kg, po administered 3 times for every 12 hrs followed by LPS stimulation at 5 mg/kg and measured after 6 hrs by H and E staining based analysis. The data set is classed as functional, organism-based. To be noted: time 30.0 hrs. In a few lines:
(§2)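 LPS-induced ALI in C57BL/6 mice: 20 mg/kg orally three times at 12 h intervals, then intratracheal LPS 5 mg/kg, killed at 6 h. Lungs paraffin-embedded, cut into 5 μm sections and H&E stained. Viewed at ×20.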

Data set [8] relates to Mus musculus. As to the kind of experiment: Protection against LPS-induced C57BL/6 mouse model of acute lung injury assessed as reduction in interstitial edema in lungs at 20 mg/kg, po administered 3 times for every 12 hrs followed by LPS stimulation at 5 mg/kg and measured after 6 hrs by H and E staining based analysis. The data set is classed as functional, organism-based. To be noted: time 30.0 hrs. The procedure, abridged: as §2

For data set [9], the system named is Mus musculus. As to the kind of experiment: Protection against LPS-induced C57BL/6 mouse model of acute lung injury assessed as reduction in immune markers in lungs at 20 mg/kg, po administered 3 times for every 12 hrs followed by LPS stimulation at 5 mg/kg and measured after 6 hrs by H and E staining based analysis. The data set is classed as functional, organism-based. To be noted: time 30.0 hrs. The procedure, abridged:
as §2

For data set [10], the system named is Mus musculus. The data set can be described thus: Protection against LPS-induced C57BL/6 mouse model of acute lung injury assessed as reduction in interstitial edema in lungs at 20 mg/kg, po administered 3 times for every 12 hrs followed by LPS stimulation at 5 mg/kg and measured after 6 hrs by immunohistochemical staining based analysis. The data set is classed as functional, organism-based. The conditions noted are these: time 30.0 hrs. In a few lines:
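LPS-induced ALI in C57BL/6 mice: 20 mg/kg orally three times at 12 h intervals, then intratracheal LPS 5 mg/kg, lungs taken at 6 h. F4/80 IHC: xylene deparaffinisation, citrate pH 6 retrieval for 25 min, primary antibody at 4 °C for 12 h, secondary 1:2000, DAB and hematoxylin. Viewed at ×20.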

The nature of data set [11]: Acute toxicity in male ICR mouse assessed as fatality at 500 to 1000 mg/kg, po administered daily for 10 days and measured daily. To be noted: in vivo, 240 h, dose 500-1000 mg/kg, time 10 day. The data set is classed as organism-based. The procedure, abridged:
(§3)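 Male ICR mice (8 weeks, 30 g ± 2 g), acclimatised 1 week, randomised into 1000 mg/kg, 500 mg/kg and untreated control groups (n = 24 total). Dosed by daily gavage, compound dissolved in 0.5 % DMSO then added to normal saline. Body weight and behaviour recorded daily. Euthanised after 10 days; heart, liver, spleen, lung and kidney examined by H&E staining.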

Data set [12] is described as follows: Acute toxicity in male ICR mouse assessed as adverse effects at 500 to 1000 mg/kg, po administered daily for 10 days and measured daily. The data set is classed as organism-based. The conditions noted are these: in vivo, 240 h, dose 500-1000 mg/kg, time 10 day. In a few lines:
as §3

A short description of data set [13]: Acute toxicity in male ICR mouse assessed as reduction in body weight at 500 to 1000 mg/kg, po administered daily and measured on day 1. The data set is classed as organism-based. To be noted: in vivo, 24 h, dose 500-1000 mg/kg, time 1 day. The procedure, abridged: as §3
Data set [14] is described as follows: Acute toxicity in male ICR mouse assessed as histopathological changes in liver at 500 to 1000 mg/kg, po administered daily for 10 days by H and E staining based analysis. The data set is classed as organism-based. To be noted: in vivo, 240 h, dose 500-1000 mg/kg, time 10 day. The procedure, abridged:
as §3

The nature of data set [15]: Acute toxicity in male ICR mouse assessed as histopathological changes in kidney at 500 to 1000 mg/kg, po administered daily for 10 days by H and E staining based analysis. The data set is classed as organism-based. The conditions noted are these: in vivo, 240 h, dose 500-1000 mg/kg, time 10 day. In a few lines:
as §3

Data set [16] in a line: Tmax in male Sprague-Dawley rat at 10 mg/kg, po measured upto 24 hrs by triple quadrupole mass spectrometric analysis. The data set is classed as ADME, organism-based. The conditions noted are these: in vivo. In a few lines:
(§4)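 Male SD rats (8 weeks, 200 g ± 20 g), n = 3 per route. Oral: 10 mg/kg by gavage in 0.05 % DMSO/normal saline, tail-vein blood at 13 times from 10 min to 24 h. IV: 1 mg/kg tail vein in 5 % DMSO/30 % PEG400/65 % saline, 14 samples from 5 min to 24 h. Heparinised plasma precipitated with acetonitrile containing internal standard. Non-compartmental analysis on mean concentrations.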

A short description of data set [17]: Oral bioavailability in male Sprague-Dawley rat at 10 mg/kg measured upto 24 hrs by triple quadrupole mass spectrometric analysis. The data set is classed as ADME, organism-based. To be noted: in vivo. The procedure, abridged: as §4
Data set [18] deals with TGF-beta-activated kinase 1 (MAP3K7). The data set can be described thus: Inhibition of TAK1 (unknown origin) at 10 uM relative to control. To be noted: Homo sapiens.

Active and inactive are the calls of the source. The calls are words filed in the database; no cut-off is given here.

Sequence of Interleukin-1 receptor-associated kinase 1 (Homo sapiens) (P51617 whole entry, looked up): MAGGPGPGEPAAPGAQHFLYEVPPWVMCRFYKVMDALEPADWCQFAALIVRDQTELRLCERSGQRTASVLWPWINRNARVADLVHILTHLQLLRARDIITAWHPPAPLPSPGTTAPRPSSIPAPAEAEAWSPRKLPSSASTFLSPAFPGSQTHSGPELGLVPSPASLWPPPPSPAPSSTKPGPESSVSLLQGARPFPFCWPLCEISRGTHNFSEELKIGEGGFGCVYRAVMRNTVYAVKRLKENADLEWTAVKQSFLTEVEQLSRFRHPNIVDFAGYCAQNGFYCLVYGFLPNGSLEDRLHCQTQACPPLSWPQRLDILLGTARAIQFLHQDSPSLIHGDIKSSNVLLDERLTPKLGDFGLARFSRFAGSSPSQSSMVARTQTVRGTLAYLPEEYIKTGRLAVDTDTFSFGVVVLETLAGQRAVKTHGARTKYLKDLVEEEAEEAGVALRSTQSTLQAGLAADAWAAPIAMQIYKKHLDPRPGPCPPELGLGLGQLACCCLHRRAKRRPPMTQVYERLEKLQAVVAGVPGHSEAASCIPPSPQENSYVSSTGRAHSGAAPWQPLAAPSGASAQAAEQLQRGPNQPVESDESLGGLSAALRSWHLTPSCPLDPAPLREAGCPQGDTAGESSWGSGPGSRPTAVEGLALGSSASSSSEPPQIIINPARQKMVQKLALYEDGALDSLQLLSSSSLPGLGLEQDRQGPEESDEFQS

On to `CC(=O)N1CCN(CCOc2cc(=O)oc3ccccc23)CC1`, for which the inhibition (usually the change of the read-out against control, counted positive when it falls) at 10 µM with J774.A1 [1] stood at 51.6%. Further, the “fold change (FC)” value in the data set with J774.A1 [2] is given as 3. The Activity entry in the data set with J774.A1 [3] is “Non-Toxic”; with THP-1, “Dose-Dependent Effect”; in [11], “Non-Toxic”; in [12], “Non-Toxic”; in data set [13], “Toxic”; in data set [14], “Non-Toxic”. Moreover, the Activity result in [15] is “Non-Toxic”. For the same compound, the inhibition in data set [4] is 48.1%; in data set [18], 1.05%. For the same compound, the outcome in the data set on Mus musculus [5], in the data set with Mus musculus [6], in the data set with Mus musculus [7], in the data set with Mus musculus [8], in the data set on Mus musculus [9] and with Mus musculus [10] was Active. In addition, the Tmax (commonly the time from dosing to the highest level) in data set [16] came out at 40.2 min. Further, the bioavailability (usually the share of a dose that reaches the circulation, judged against a reference dose that is usually intravenous) in data set [17] amounted to 28.7%.
